The source of these data is ChEMBL document CHEMBL4014325.

Activity calls are given as the source filed them. No cut-off for these calls is given here.

Data set [1] addresses Cystic fibrosis transmembrane conductance regulator (Homo sapiens) (UniProt P13569). As to the kind of experiment: Inhibition of human wild type CFTR expressed in FRT cells co-expressing halide sensitive YFP-H148Q assessed as reduction in forskolin induced cAMP activated chloride conductance by measuring decrease in iodide influx after 15 mins by fluorescence assay. The data set is classed as cell-based. The procedure, abridged:
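FRT cells co-expressing YFP and wild-type CFTR, washed with PBS. Incubated 15 min with compound in PBS containing 20 μM forskolin. Plate reader baseline 2 s, then 12 s after rapid addition of I⁻-containing solution; initial I⁻ influx rate computed.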

Data set [2] has as its target T1, Anoctamin-1 (Homo sapiens, UniProt Q5XXA6).
T1 sequence (Q5XXA6 whole entry): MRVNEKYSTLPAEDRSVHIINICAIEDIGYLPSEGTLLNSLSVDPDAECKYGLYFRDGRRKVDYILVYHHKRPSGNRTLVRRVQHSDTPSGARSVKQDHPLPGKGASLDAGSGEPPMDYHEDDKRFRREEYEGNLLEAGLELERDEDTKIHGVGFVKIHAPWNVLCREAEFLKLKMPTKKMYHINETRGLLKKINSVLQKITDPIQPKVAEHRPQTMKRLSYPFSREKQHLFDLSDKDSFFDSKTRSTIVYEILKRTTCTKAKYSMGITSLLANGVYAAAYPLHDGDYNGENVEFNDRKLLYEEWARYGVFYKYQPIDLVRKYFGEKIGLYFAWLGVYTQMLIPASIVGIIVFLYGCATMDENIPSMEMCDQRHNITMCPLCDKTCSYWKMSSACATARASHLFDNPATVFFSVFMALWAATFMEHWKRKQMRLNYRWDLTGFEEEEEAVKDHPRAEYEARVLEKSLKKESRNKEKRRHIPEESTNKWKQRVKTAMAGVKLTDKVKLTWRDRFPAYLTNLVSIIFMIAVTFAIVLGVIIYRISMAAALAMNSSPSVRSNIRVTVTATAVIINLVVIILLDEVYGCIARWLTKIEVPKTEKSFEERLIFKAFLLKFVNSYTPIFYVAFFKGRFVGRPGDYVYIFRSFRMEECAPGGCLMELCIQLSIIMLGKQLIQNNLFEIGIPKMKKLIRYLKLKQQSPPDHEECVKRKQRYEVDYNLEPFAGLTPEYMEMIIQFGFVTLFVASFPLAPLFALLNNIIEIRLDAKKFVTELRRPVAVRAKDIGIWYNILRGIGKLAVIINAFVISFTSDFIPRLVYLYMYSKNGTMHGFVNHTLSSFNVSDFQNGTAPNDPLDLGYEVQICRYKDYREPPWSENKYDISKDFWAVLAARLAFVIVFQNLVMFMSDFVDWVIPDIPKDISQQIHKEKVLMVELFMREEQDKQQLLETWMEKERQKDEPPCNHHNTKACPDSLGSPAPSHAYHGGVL
The data set can be described thus: (§1) Inhibition of human TMEM16A expressed in FRT cells co-expressing iodide sensitive fluorescent protein YFP-H148Q/I152L/F46L assessed as reduction in ATP-induced Ca2+ activation-mediated chloride current by measuring decrease in iodide influx preincubated for 10 mins followed by ATP/iodide addition by fluorescence assay. It is filed as cell-based. In short, it runs like this:
(§2)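 FRT cells stably expressing human TMEM16A and YFP, plated at 20,000 cells/well and used 24–48 h later. An equal volume of 140 mM I⁻ solution containing 300 μM ATP was added, and reading continued 12 s at 400 ms/point. Initial I⁻ influx rate fitted by nonlinear regression; IC₅₀ from concentration-inhibition data.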

Data set [3] concerns the target T1, Anoctamin-1. As to the kind of experiment: Inhibition of human TMEM16A expressed in FRT cells assessed as reduction of ATP-induced in chloride conductance preincubated for 5 mins followed by ATP addition by short-circuit current assay. It is filed as cell-based.
A short description of data set [4]: Inhibition of calcium activated chloride channel in ATP-activated human HT-29 cells expressing YFP-H148Q/152L assessed as reduction in iodide influx preincubated for 10 mins followed by ATP addition by fluorescence assay. The procedure, abridged:
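Endogenous non-TMEM16A CaCC in HT-29 cells expressing YFP, read by plate reader. Initial rate of I⁻ influx taken as a linear measure of channel function. IC₅₀ from concentration-inhibition data; n=3.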

Data set [5] deals with T2, Anoctamin-2 (Homo sapiens, UniProt Q9NQ90).
T2 sequence (Q9NQ90 whole entry): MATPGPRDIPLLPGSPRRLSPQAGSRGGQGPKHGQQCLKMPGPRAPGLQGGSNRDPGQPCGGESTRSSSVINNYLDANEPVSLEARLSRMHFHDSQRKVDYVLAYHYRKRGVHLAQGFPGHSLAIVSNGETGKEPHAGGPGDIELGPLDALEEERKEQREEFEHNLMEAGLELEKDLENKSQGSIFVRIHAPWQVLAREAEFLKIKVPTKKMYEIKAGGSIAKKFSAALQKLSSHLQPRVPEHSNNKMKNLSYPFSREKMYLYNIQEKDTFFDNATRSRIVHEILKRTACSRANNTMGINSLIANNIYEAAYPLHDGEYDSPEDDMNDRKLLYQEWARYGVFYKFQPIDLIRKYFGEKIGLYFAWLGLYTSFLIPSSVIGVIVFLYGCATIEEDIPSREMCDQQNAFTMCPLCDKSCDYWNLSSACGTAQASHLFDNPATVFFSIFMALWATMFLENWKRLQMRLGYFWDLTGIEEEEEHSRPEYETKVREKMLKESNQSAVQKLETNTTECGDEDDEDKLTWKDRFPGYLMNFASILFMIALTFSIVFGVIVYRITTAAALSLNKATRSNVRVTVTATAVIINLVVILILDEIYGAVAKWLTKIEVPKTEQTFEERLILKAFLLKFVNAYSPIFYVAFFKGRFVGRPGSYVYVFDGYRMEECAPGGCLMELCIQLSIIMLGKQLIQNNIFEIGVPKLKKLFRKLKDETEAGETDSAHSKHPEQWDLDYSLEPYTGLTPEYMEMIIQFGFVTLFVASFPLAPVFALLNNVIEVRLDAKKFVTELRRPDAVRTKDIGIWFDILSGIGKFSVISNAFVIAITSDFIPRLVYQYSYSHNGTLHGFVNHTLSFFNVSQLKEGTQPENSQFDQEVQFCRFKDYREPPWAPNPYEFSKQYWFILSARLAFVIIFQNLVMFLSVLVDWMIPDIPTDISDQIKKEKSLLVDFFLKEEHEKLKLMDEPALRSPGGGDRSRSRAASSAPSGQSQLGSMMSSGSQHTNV
As to the kind of experiment: Inhibition of human TMEM16B expressed in FRT cells co-expressing iodide sensitive fluorescent protein YFP-H148Q/I152L/F46L assessed as reduction in ATP-induced Ca2+ activation-mediated chloride current by measuring decrease in iodide influx preincubated for 10 mins followed by ATP/iodide addition by fluorescence assay. The data set is classed as cell-based. In short, it runs like this:
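FRT cells co-expressing YFP and TMEM16B, given compound for 10 min, then I⁻ solution with ATP added. Fluorescence read by plate reader; initial I⁻ influx rate computed. IC₅₀ from concentration-inhibition data; n=3.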

Data set [6] addresses T1, Anoctamin-1. The data set can be described thus: Inhibition of TMEM16A (unknown origin) expressed in Xenopus laevis oocytes at -60 mV holding potential by voltage-clamp assay.
Data set [7] is described as follows: Cytotoxicity against human HT-29 cells assessed as cell survival at 5 uM after 8 hrs by alamar blue assay relative to control. The data set is classed as cell-based. To be noted: read-out: Survival. In short, it runs like this: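 Cells cultured overnight, then exposed to compound at 5 μM for 8 h. Viability read by Alamar Blue per kit instructions. Table reports n=3.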
On the technique in general: Resazurin is reduced to fluorescent resorufin, in cell work by metabolically active cells.

A short description of data set [8]: Drug level in aqueous solution treated with 2-(2-Bromo-2,2-difluoro-acetylamino)-5,6,7,8-tetrahydro-4H-cyclohepta[b]thiophene-3-carboxylicacid-o-tolylamide after 3 days by ESI-LCMS analysis. In short, it runs like this: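 Duplicate samples of 100 μM compound in H₂O (20% DMSO) with 100 μM 5-chloro-3-phenyl-2,1-benzisoxazole as internal standard. Kept at 25 °C for 3 days and analysed daily by ESI-LCMS for the parent compound and the oxalamic acid degradation product.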

Another data set relates to Liver. The data set can be described thus: Metabolic stability in rat liver microsomes at 10 uM after 180 mins in presence of NADPH by LC/MS analysis. It is filed as ADME, microsome. Conditions: 3 h. The procedure, abridged:
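10 μM compound shaken at 37 °C with rat liver microsomes (1 mg protein/mL) in 100 mM potassium phosphate buffer with 1 mM NADPH, sampled at 2–180 min. Quenched on ice with ice-cold ethyl acetate, centrifuged, supernatant dried and redissolved. Parent compound quantified by C₁₈ reverse-phase LC/MS (5–95% acetonitrile gradient); mean ± SEM, n=3.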
(In general: Microsomes from liver hold many membrane-bound enzymes, among them those of drug oxidation.)

The target in data set [9] is T3, Anoctamin-1 (Homo sapiens) (UniProt Q5XXA6).
T3 sequence (whole entry): T1 sequence (Q5XXA6 whole entry)
Described as §1. The data set is classed as cell-based. In short, it runs like this: as §2

Data set [10] in a line: Solubility of compound in DMSO. The data set is classed as physicochemical.
For data set [11], the target named is T2, Anoctamin-2. As to the kind of experiment: Inhibition of TMEM16B (unknown origin) expressed in FRT cells assessed as reduction of ATP-induced chloride conductance preincubated for 20 mins followed by ATP addition by short-circuit current assay. It is filed as cell-based.

Cystic fibrosis transmembrane conductance regulator (Homo sapiens), sequence (P13569 whole entry, looked up): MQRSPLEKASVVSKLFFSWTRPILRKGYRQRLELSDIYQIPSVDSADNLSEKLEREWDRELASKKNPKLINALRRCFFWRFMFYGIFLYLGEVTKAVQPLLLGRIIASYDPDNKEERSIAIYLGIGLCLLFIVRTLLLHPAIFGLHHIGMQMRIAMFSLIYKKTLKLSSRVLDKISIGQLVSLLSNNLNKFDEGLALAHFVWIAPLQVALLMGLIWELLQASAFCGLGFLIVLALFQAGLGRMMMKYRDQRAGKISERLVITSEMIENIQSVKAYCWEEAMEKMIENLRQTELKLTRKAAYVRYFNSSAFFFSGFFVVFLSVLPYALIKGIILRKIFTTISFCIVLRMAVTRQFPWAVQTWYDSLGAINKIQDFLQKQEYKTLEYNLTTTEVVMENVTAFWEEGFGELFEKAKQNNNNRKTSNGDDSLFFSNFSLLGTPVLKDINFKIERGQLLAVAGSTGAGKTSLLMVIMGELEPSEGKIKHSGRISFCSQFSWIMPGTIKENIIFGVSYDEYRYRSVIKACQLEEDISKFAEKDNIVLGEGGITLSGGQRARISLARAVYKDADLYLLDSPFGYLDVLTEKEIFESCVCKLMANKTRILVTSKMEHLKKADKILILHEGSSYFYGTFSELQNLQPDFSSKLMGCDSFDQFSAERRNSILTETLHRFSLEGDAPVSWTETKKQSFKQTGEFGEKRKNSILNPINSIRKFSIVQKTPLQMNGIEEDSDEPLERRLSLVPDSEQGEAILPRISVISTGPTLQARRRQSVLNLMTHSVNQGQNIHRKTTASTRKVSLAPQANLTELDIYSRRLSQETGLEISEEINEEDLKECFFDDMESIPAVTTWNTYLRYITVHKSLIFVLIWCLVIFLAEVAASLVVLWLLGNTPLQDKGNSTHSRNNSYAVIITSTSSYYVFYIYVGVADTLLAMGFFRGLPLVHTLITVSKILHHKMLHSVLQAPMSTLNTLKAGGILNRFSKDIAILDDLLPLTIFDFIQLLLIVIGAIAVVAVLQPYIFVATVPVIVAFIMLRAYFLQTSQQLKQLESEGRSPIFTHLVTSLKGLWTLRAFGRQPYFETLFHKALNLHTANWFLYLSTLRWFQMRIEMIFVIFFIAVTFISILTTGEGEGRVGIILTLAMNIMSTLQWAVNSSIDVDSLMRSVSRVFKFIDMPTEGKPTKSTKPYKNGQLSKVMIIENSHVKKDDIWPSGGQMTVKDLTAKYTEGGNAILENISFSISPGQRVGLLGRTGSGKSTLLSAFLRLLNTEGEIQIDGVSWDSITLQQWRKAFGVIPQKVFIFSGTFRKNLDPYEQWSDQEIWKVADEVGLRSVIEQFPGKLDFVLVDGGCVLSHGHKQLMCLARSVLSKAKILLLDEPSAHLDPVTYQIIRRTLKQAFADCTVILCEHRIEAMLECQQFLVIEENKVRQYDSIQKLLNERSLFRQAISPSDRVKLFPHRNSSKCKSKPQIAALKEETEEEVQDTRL

Take `O=C(Nc1ccc(F)cc1)c1c(NC(=O)C(F)(F)I)sc2c1CCCCC2`: the inhibition result in data set [1] was “inactive”.

As usually defined, the IC50 is the point on the concentration scale where inhibition reaches its midpoint. On to `CCC(=O)Nc1sc2c(c1C(=O)Nc1ccccc1C)CCCCC2`, for which, at Anoctamin-1 [2], the half-maximal inhibitory concentration (IC50) is more than 20 µM.

With `COc1cc(Nc2ccc([N+](=O)[O-])cc2C(=O)O)cc2ccccc12`, the IC50 at Anoctamin-1 [3] was 1.6 µM; in data set [4] it was more than 20 µM; on Anoctamin-2 [5], 13 µM; against Anoctamin-1 [6] it was 0.08 µM. The inhibition entry in data set [1] is “inactive”. In data set [7], the viability at 8 h, 5 µM worked out at 100%.

As to `Cc1ccccc1NC(=O)c1c(NC(=O)C(=O)F)sc2c1CCCCC2`, the Drug metabolism entry in [8] was “Metabolite detected”.

In the case of `COc1ccccc1/C=N/NC(=O)COc1ccc(Cl)cc1C`, in the data set on Liver, the Stability result is reported as “Unstable”. Also, the inhibition entry in data set [1] is “inactive”.

With `Cc1ccccc1NC(=O)c1c(NC(=O)C(F)(F)F)sc2c1CCCCC2`, the inhibition result in data set [9] was “Dose-dependent effect”. In addition, the inhibition entry in data set [1] was “inactive”. In addition, the IC50 in data set [4] amounted to 4 µM. In data set [7], the viability at 8 h, 5 µM turned out to be 99%.

`Cc1ccccc1NC(=O)c1c(NC(=O)C(O)(F)F)sc2c1CCCCC2`: the Drug metabolism result in data set [8] is listed as “Metabolite detected”.

Consider `CCC(=O)Nc1sc2c(c1C(=O)Nc1ccccc1OC(F)(F)F)CCCCC2`, for which the IC50 on Anoctamin-1 [2] was more than 20 µM.

Take `Cc1ccccc1NC(=O)c1c(NC(=O)C(F)(F)Cl)sc2c1CCCCC2`: in [1], the inhibition entry was “inactive”. Further, in data set [7], the viability at 8 h, 5 µM stood at 98%.

In the case of `Cc1ccccc1NC(=O)c1c(NC(=O)C(F)(F)I)sc2c1CCCCC2`, in [1], the inhibition entry is “inactive”. For the same compound, the viability at 8 h, 5 µM in data set [7] amounted to 96%.

In the case of `O=C(Nc1ccccc1)c1c(NC(=O)C(F)(F)F)sc2c1CCCCC2`, the inhibition result in data set [1] is “inactive”.

On to `O=C(Nc1ccccc1OC(F)(F)F)c1c(NC(=O)C(F)(F)Br)sc2c1CCC2`, for which the solubility entry in [10] is “Insoluble”.

In the case of `O=C(Nc1ccccc1OC(F)(F)F)c1c(NC(=O)C(F)(F)Cl)sc2c1CCC2`, the solubility entry in [10] is “Insoluble”.

For the compound `Cc1ccccc1NC(=O)c1c(NC(=O)C(=O)O)sc2c1CCCCC2`, the Drug metabolism entry in data set [8] was “Metabolite detected”.

Consider `CCc1c(C)nc(SCC(=O)Nc2nc(-c3ccc(OC)cc3)cs2)nc1O`, for which the figures for the IC50 at Anoctamin-1 [3] and at Anoctamin-2 [11] were 1 µM and 4 µM, respectively. In data set [1], the inhibition result is “inactive”. The viability at 8 h, 5 µM in [7] is 97%.
